From PubChem
ATG4B inh = inhibitors of human ATG4B cysteine protease | hit rate 0.51% among 340,000 | Q9Y4P1 | ATG4B cleavage of LC3-PLA2, NBD-HPC fluorescence, 1 h | inhibition, % at 8.33 µM; in the data active = inhibition above about 40%
Target sequence (Q9Y4P1 whole entry, looked up): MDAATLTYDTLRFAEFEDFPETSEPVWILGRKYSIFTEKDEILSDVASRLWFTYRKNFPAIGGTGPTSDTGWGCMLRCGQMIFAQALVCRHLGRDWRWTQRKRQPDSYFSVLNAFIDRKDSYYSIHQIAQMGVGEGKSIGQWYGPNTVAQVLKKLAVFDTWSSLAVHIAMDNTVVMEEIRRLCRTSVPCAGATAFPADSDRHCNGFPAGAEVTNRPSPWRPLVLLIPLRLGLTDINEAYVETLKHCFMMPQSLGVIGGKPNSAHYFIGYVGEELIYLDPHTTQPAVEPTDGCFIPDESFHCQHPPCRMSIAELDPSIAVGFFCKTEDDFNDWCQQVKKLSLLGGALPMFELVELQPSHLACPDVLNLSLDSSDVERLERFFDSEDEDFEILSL
SR-BI HDL uptake = mouse SR-BI HDL lipid transfer inhibition. Q61009. hit rate 0.96% among 320,000. inhibition, % at 12.5 µM. ldlA[mSR-BI] CHO cells, DiI-HDL uptake fluorescence, 3 h. AID 488896;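 active = mean replicate inhibition of at least 70% and a set share of replicates each scoring 70 or more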
SR-BI DiI-HDL act = enhances SR-BI lipid uptake from DiI-HDL; activation, % at 12.5 µM; AID 504775; CHO ldlA[mSR-BI] cells, DiI-HDL uptake fluorescence, 3 h; 100 = double the neutral-control signal; hit rate 0.096% among 320,000;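 active = mean replicate activation of at least 60% and every replicate at or above 60%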
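Material: SR-BI-overexpressing, LDLR-lacking CHO cells; schedule: compound exposure 3 h, 37 °C; reagent: DiI-labelled HDL at 10 µg/mL final; technique: bottom-read fluorescence, 550/595 nm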
CAL PDZ FP-1 = human CAL PDZ-peptide interaction inhibition; Q9HD26; purified CAL PDZ, TMR-peptide fluorescence polarization, 1 h; inhibition, % at 20 µM; hit rate 0.02% among 330,000; AID 504414;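 active = highest replicate inhibition of at least 40%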
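material = purified tagged CAL PDZ domain construct (CerCALP) | buffer or medium = sodium phosphate/NaCl buffer pH 7.4 with TCEP, IgG, Thesit | reagent = TMR-labelled reporter peptide T*-PRC34 bound in PDZ groove | incubation = 1 h room-temperature incubation prior to read | measured by = fluorescence polarization (mP) | evaluation = percent inhibition from loss of millipolarization | control set = unlabelled peptide and DMSO controls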
CAL PDZ FP-2 = CAL PDZ (human) peptide binding inhibition; Q9HD26; purified CAL PDZ, TMR-peptide fluorescence polarization, 1 h; inhibition, % at 24.9 µM; hit rate 0.92% among 300,000; AID 602252;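 active = mean inhibition of at least 30% with at least half of replicates also reaching 30%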
Each line names hits and unclear results; the compound was inactive in the other large screens. Hits are enriched below; roughly 2.3% of the tested compounds scored in any of these assays.

NC(=S)n1[nH]c(-c2ccc([N+](=O)[O-])cc2)c(N=Nc2cccc([N+](=O)[O-])c2)c1=O	SR-BI HDL uptake 87
CNC(=O)NC(=O)Cn1nc2n(c1=O)-c1ccccc1SC2	CAL PDZ FP-2 53
CC(C)Sc1nnc(CNC(=O)C23CC4CC(CC(C4)C2)C3)n1C1CCCCC1	CAL PDZ FP-2 47
COc1cccc(NC(=O)Nc2nc(-c3ccc(OC)c(OC)c3)cs2)c1	SR-BI HDL uptake 77.2
C/C(=N/NC(=O)CSCc1ccc(Cl)cc1)c1cccc(NC(=O)c2ccccc2)c1	SR-BI HDL uptake 81
CC(=O)Nc1ccc(NC(=O)COC(=O)COc2ccc3ccccc3c2)cc1	CAL PDZ FP-2 105
Cc1ccc(C(=O)Nc2cccc(C(=O)N3CCOCC3)c2)cc1Cl	CAL PDZ FP-2 63
Cc1ccc(C(=O)Nc2cccc(S(=O)(=O)N3CCOCC3)c2)cc1[N+](=O)[O-]	SR-BI HDL uptake 77
O=C(CC(=O)N/N=C/c1ccccc1)NCc1ccccc1	CAL PDZ FP-2 147
NC(=O)c1ncn([C@@H]2O[C@H](CNCc3cc(Cl)ccc3OCc3ccc(Cl)cc3)[C@@H](O)[C@H]2O)n1	none
Fc1ccc2[nH]c3c(N4CCc5ccccc5C4)ncnc3c2c1	none (no result: SR-BI HDL uptake, SR-BI DiI-HDL act, CAL PDZ FP-1, CAL PDZ FP-2)
O=C(c1ccc(F)cc1F)N1CCN(S(=O)(=O)c2ccc3c(c2)OCCO3)CC1	CAL PDZ FP-2 31
COc1ccc(NC(=O)COC(=O)COc2cccc(Br)c2)cc1OC	CAL PDZ FP-2 36
Cc1[nH]n(C(N)=S)c(=O)c1N=Nc1cccc([N+](=O)[O-])c1C	none
COc1ccc(NC(=O)NC2CCCCCCC2)cc1	none
CC(C)CCOC(=O)/C(=C/c1ccco1)NC(=O)/C=C/c1ccccc1	none
C[C@]12CCC(O)CC1CCC1C2CC[C@]2(C)C(c3cc(C(F)(F)F)n[nH]3)CCC12 (some centres not stated)	none
CCOc1cc(/C=C/C(=O)OCC(=O)NC2CCS(=O)(=O)C2)ccc1OCc1ccccc1 (configuration not stated)	SR-BI HDL uptake 73
CC(=O)C1CCC2C3CC=C4CC(SC(=N)N)CCC4(C)C3CCC12C (configuration not stated)	none
CN(Cc1ccccc1)C1CCNCC1	none
CC[C@@]1(C(=O)OC)N[C@H](CN(C)C(=O)Nc2ccc(C)cc2)[C@@H]2C(=O)N(C)C(=O)[C@@H]21	none
O=C(CCN1C(=O)[C@@H]2Cc3ccccc3CN2C1=O)NCc1ccc(Cl)cc1	none
O=S(=O)(c1cccc(COc2ccc(Cl)cc2Cl)c1)N1CCOCC1	SR-BI HDL uptake 72
O=C(NCc1cccc(C(F)(F)F)c1)C1CCC(=O)N(C2CCCCCC2)C1 (configuration not stated)	none
O=C(Nc1ccc(F)cc1)c1cccc(N2C(=O)C3C4C=CC(C5CC45)C3C2=O)c1 (configuration not stated)	none (no result: CAL PDZ FP-2)
COc1ccc(N(C)S(=O)(=O)c2ccc(Cl)c(C(=O)NNC(=O)c3ccccc3O)c2)cc1	SR-BI HDL uptake 79
COc1ccc(OC)c(-c2cc(C(=O)NCc3ccco3)no2)c1	SR-BI HDL uptake 81
O=C(NNC(=O)C1CCN(S(=O)(=O)c2ccccc2)CC1)c1ccccc1O	SR-BI HDL uptake 83
Cc1cc(C)cc(-n2ncc3c2CCCC3NC(=O)C2CCC2)c1 (configuration not stated)	CAL PDZ FP-2 53
COc1ccccc1N(C)S(=O)(=O)c1ccc(C(=O)Nc2cccc(S(=O)(=O)N3CCOCC3)c2)cc1	none
CCOC(=O)N1CCN(C(=O)C2CCN(C(=O)c3ccc([N+](=O)[O-])cc3)CC2)CC1	CAL PDZ FP-2 77
CC(C)N(Cc1ccccc1)C(=O)COC(=O)c1ccc2c(c1)OCCO2	none
Cc1ccc(C(=O)Nc2ccc(N3CCOCC3)cc2)cc1S(=O)(=O)N1CCCCC1	none
COc1ccc(C(=O)Nc2ccc(C(=O)NCCc3ccc(OC)c(OC)c3)cc2)cc1	SR-BI HDL uptake 79
COc1ccc(OC)c(NC(=O)c2ccc(OCC(=O)N3CCOCC3)c(OC)c2)c1	SR-BI HDL uptake 72.5
CCN(CC)CCN(Cc1cc2cc3c(cc2[nH]c1=O)OCO3)C(=S)NCCOC	none
CCCN1C(=O)/C(=C/c2ccc(C)o2)SC1=Nc1ccc(OC)cc1	none
COc1ccc(O)c(C(=O)c2cc(C#N)c(=O)n(-c3ccc(Cl)cc3)c2)c1	CAL PDZ FP-2 39.4
CN(C)S(=O)(=O)c1ccc(NC(=O)COc2ncnc3sccc23)cc1	none
COCC(C)n1c(C)cc(C(=O)COC(=O)c2nn(C)c(=O)c3ccccc23)c1C (configuration not stated)	none
C/C(=N\NC(N)=S)c1ccc(Cl)s1	SR-BI HDL uptake 79
CCOc1ccc(/C=N/NC(=O)c2ccc(CSc3nc4ccccc4[nH]3)cc2)cc1	none
Cc1ccccc1C1CC(=O)c2ccccc2C1C (configuration not stated)	none
